What was measured:
healthy male subjects [1] = assay: Nasal examination; type: in vivo, human; settings: Gln-1062 44-mg group
In short: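 Nasal examination at screening, during the study period after one intranasal dose (44 mg; healthy elderly males, 6 active per cohort, double-dummy with oral capsules), and at follow-up about 1 week after dosing.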

Wistar rats = assay: 28-day intranasal toxicity study; type: in vivo
healthy male subjects [2] = assay: Eye movements; type: in vivo, human
[3] = Pharmacokinetics of Gln-1062 in female Wistar rats; type: in vivo
healthy male subjects [4] = assay: Adaptive tracking; type: in vivo, human
In short: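 Healthy males got one intranasal spray dose in a double-dummy design with oral capsules: 11 mg for young subjects, 22 or 33 mg for elderly subjects, 6 per dose, with age-matched nasal placebo. NeuroCart tests were run twice before dosing, then at 1, 2, 3, 4, 5, 6, 8 and 10 h after, in a quiet room, one subject per session. Analysis was mixed-model ANOVA: treatment, time and treatment×time fixed, subject random, baseline as covariate.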

healthy male subjects [5] = assay: Visual verbal learning test; type: in vivo, human
healthy male subjects [6] = assay: Face encoding and recognition task, single dose; type: in vivo, human
In short: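 Single intranasal dose in a double-dummy design (11 mg young males; 22 or 33 mg elderly males; 6 per dose) or nasal placebo. The face encoding and recognition task was done before dosing and 1 h 45 min after the nasal dose, in a quiet room, one subject per session. Each active group was compared with age-matched placebo by mixed-model ANOVA.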

healthy male subjects [7] = assay: Treatment emergent adverse events, single dose study; type: in vivo, human; settings: for Any event (treatment emerging adverse events) / Headache / Nasal discomfort / Rhinorrhea / Sneezing / Cold sweat or hyperhidrosis / Nausea / Vomiting / Diarrhea: number of subjects, percentage in parentheses
healthy male subjects [8] = assay: VAS nausea, single dose; type: in vivo, human; settings: healthy elderly males
[9] = Plasma pharmacokinetics after single intranasal dose of Gln-1062; type: in vivo, human; settings: over the Gln-1062 intranasal dose levels
healthy male subjects [10] = assay: Pharmaco-electroencephalography, single dose; type: in vivo, human
[11] = Gln-1062 5.5 mg vs Placebo, healthy young males
[12] = Gln-1062 11 mg vs Placebo, healthy young males
[13] = Gln-1062 22 mg vs Placebo, healthy elderly males
[14] = Gln-1062 33 mg vs Placebo, healthy elderly males
[15] = Gln-1062 44 mg vs Placebo, healthy elderly males
[16] = Gln-1062 5.5 mg, healthy young males
[17] = Gln-1062 5.5 mg, healthy young subjects
[18] = Gln-1062 11 mg, healthy young males
[19] = Gln-1062 11 mg, healthy young subjects
[20] = Gln-1062 22 mg, healthy elderly males
[21] = Gln-1062 22 mg, healthy elderly subjects
[22] = Gln-1062 33 mg, healthy elderly males
[23] = Gln-1062 33 mg, healthy elderly subjects
[24] = Gln-1062 44 mg, healthy elderly males
[25] = Gln-1062 44 mg, healthy elderly subjects

COc1ccc2c3c1O[C@H]1C[C@@H](OC(=O)c4ccccc4)C=C[C@@]31CCN(C)C2 [Gln-1062]
subjects with dry white plaques in the nostrils (healthy male subjects [1]): three
human equivalent dose (Wistar rats; estimated from the rat NOAEL): 48 mg
NOAEL (Wistar rats; intranasal, 28-day, Wistar rats): 5 mg/kg
Saccadic Inaccuracy (healthy male subjects [2]; [11]): −1.56 (−2.77 to −0.35) P = .0157%
Saccadic Peak Velocity (healthy male subjects [2]; [11]): 9.90 (−17.50 to 37.30) P = .4465 deg/sec
Saccadic Inaccuracy (healthy male subjects [2]; [12]): −1.78 (−3.03 to −0.54) P = .0088%
Saccadic Peak Velocity (healthy male subjects [2]; [12]): 8.32 (−18.32 to 34.95) P = .5097 deg/sec
Saccadic Inaccuracy (healthy male subjects [2]; [13]): 0.24 (−1.01 to 1.48) P = .7005%
Saccadic Peak Velocity (healthy male subjects [2]; [13]): 26.92 (4.11 to 49.73) P = .0223 deg/sec
Saccadic Inaccuracy (healthy male subjects [2]; [14]): 0.08 (−1.14 to 1.30) P = .8970%
Saccadic Peak Velocity (healthy male subjects [2]; [14]): 0.92 (−21.84 to 23.68) P = .9349 deg/sec
Saccadic Inaccuracy (healthy male subjects [2]; [15]): −0.22 (−1.57 to 1.12) P = .7363%
Saccadic Peak Velocity (healthy male subjects [2]; [15]): 19.19 (−5.54 to 43.92) P = .1242 deg/sec
Brain-to-blood ratio (AUClast brain / AUClast blood) ([3]; 5.0 mg/kg Gln-1062 IN): 8.1
Brain-to-blood ratio (AUClast brain / AUClast blood) ([3]; 5.0 mg/kg Gln-1062 IV): 18.40
Brain-to-blood ratio (AUClast brain / AUClast blood) ([3]; 20.0 mg/kg Gln-1062 IN): 10.2
AUClast ([3]; blood, 5.0 mg/kg Gln-1062 IV): 528 ng·h/mL
Cmax ([3]; blood, 5.0 mg/kg Gln-1062 IV): 650 ng/mL
AUClast ([3]; brain, 5.0 mg/kg Gln-1062 IV): 9717 ng·h/g
Adaptive tracking (healthy male subjects [4]; [11]): 1.96 (−0.88 to 4.80) P = .1581%
Adaptive tracking (healthy male subjects [4]; [12]): 3.47 (0.52 to 6.42) P = .0247%
Adaptive tracking (healthy male subjects [4]; [13]): 0.64 (−1.06 to 2.35) P = .4474%
Adaptive tracking (healthy male subjects [4]; [14]): 1.79 (0.07 to 3.52) P = .0424%
Adaptive tracking (healthy male subjects [4]; [15]): 0.74 (−0.99 to 2.48) P = .3887%
VVLT: delayed word recall (correct) (healthy male subjects [5]; [11]): 3.42 (−2.62 to 9.45) P = .2431
VVLT: immediate word recall trial 1 (Word recall correct 1) (healthy male subjects [5]; [11]): 3.42 (−0.73 to 7.56) P = .0984
VVLT: immediate word recall trial 2 (Word recall correct 2) (healthy male subjects [5]; [11]): 3.17 (−1.93 to 8.26) P = .2025
VVLT: immediate word recall trial 3 (Word recall correct 3) (healthy male subjects [5]; [11]): 5.00 (−0.58 to 10.58) P = .0749
VVLT: word recognition (Delayed word recognition correct) (healthy male subjects [5]; [11]): −0.15 (−8.05 to 7.75) P = .9674
VVLT: delayed word recall (correct) (healthy male subjects [5]; [12]): 3.25 (−2.79 to 9.29) P = .2657
VVLT: immediate word recall trial 1 (Word recall correct 1) (healthy male subjects [5]; [12]): 3.92 (−0.23 to 8.06) P = .0621
VVLT: immediate word recall trial 2 (Word recall correct 2) (healthy male subjects [5]; [12]): 1.83 (−3.26 to 6.93) P = .4510
VVLT: immediate word recall trial 3 (Word recall correct 3) (healthy male subjects [5]; [12]): 3.00 (−2.58 to 8.58) P = .2662
VVLT: word recognition (Delayed word recognition correct) (healthy male subjects [5]; [12]): 1.45 (−6.45 to 9.35) P = .6939
VVLT: delayed word recall (correct) (healthy male subjects [5]; [13]): −0.33 (−3.58 to 2.91) P = .8354
VVLT: immediate word recall trial 1 (Word recall correct 1) (healthy male subjects [5]; [13]): 2.67 (0.17 to 5.16) P = .0367
VVLT: immediate word recall trial 2 (Word recall correct 2) (healthy male subjects [5]; [13]): 3.50 (0.33 to 6.67) P = .0315
VVLT: immediate word recall trial 3 (Word recall correct 3) (healthy male subjects [5]; [13]): 0.67 (−3.23 to 4.56) P = .7302
VVLT: word recognition (Delayed word recognition correct) (healthy male subjects [5]; [13]): 0.87 (−4.09 to 5.82) P = .7231
VVLT: delayed word recall (correct) (healthy male subjects [5]; [14]): −0.00 (−3.63 to 3.63) P = 1.0000
VVLT: immediate word recall trial 1 (Word recall correct 1) (healthy male subjects [5]; [14]): 1.97 (−0.65 to 4.58) P = .1355
VVLT: immediate word recall trial 2 (Word recall correct 2) (healthy male subjects [5]; [14]): 1.77 (−1.56 to 5.09) P = .2880
VVLT: immediate word recall trial 3 (Word recall correct 3) (healthy male subjects [5]; [14]): 0.60 (−3.49 to 4.69) P = .7672
VVLT: word recognition (Delayed word recognition correct) (healthy male subjects [5]; [14]): −0.67 (−6.45 to 5.12) P = .8153
VVLT: delayed word recall (correct) (healthy male subjects [5]; [15]): −1.00 (−4.63 to 2.63) P = .5780
VVLT: immediate word recall trial 1 (Word recall correct 1) (healthy male subjects [5]; [15]): 2.57 (−0.05 to 5.18) P = .0541
VVLT: immediate word recall trial 2 (Word recall correct 2) (healthy male subjects [5]; [15]): 1.77 (−1.56 to 5.09) P = .2880
VVLT: immediate word recall trial 3 (Word recall correct 3) (healthy male subjects [5]; [15]): 1.00 (−3.09 to 5.09) P = .6222
VVLT: word recognition (Delayed word recognition correct) (healthy male subjects [5]; [15]): 2.17 (−3.11 to 7.45) P = .4083
Face: number correct (healthy male subjects [6]; [11]): −0.77 (−4.17 to 2.64) P = .6332
Face: number correct (healthy male subjects [6]; [12]): 4.54 (1.22 to 7.87) P = .0116
Face: number correct (healthy male subjects [6]; [13]): −2.58 (−7.22 to 2.06) P = .2642
Face: number correct (healthy male subjects [6]; [14]): −0.54 (.5.15 to 4.08) P = .8135
Face: number correct (healthy male subjects [6]; [15]): −1.63 (−6.30 to 3.05) P = .4822
Any event (treatment emerging adverse events) (healthy male subjects [7]; [16]): 6 (100)
Headache (healthy male subjects [7]; [16]): 2 (33.3)
Nasal discomfort (healthy male subjects [7]; [16]): 6 (100)
Rhinorrhea (healthy male subjects [7]; [16]): 2 (33.3)
Sneezing (healthy male subjects [7]; [16]): 1 (16.7)
Diarrhea, incidence (healthy male subjects [7]; [17]): did not occur
Vomiting, incidence (healthy male subjects [7]; [17]): did not occur
Cold sweat or hyperhidrosis, incidence (healthy male subjects [7]; Gln-1062 11 mg): 16.7%
Nausea, incidence (healthy male subjects [7]; [18]): 16.7%
Any event (treatment emerging adverse events) (healthy male subjects [7]; [18]): 6 (100)
Cold sweat or hyperhidrosis (healthy male subjects [7]; [18]): 1 (16.7)
Headache (healthy male subjects [7]; [18]): 2 (33.3)
Nasal discomfort (healthy male subjects [7]; [18]): 6 (100)
Nausea (healthy male subjects [7]; [18]): 1 (16.7)
Rhinorrhea (healthy male subjects [7]; [18]): 4 (66.7)
Sneezing (healthy male subjects [7]; [18]): 1 (16.7)
Vomiting (healthy male subjects [7]; [18]): 1 (16.7)
Diarrhea, incidence (healthy male subjects [7]; [19]): did not occur
Vomiting, incidence (healthy male subjects [7]; [19]): 16.7%
Nausea, incidence (healthy male subjects [7]; [20]): 16.7%
Any event (treatment emerging adverse events) (healthy male subjects [7]; [20]): 5 (83.3)
Diarrhea (healthy male subjects [7]; [20]): 1 (16.7)
Headache (healthy male subjects [7]; [20]): 3 (50)
Nasal discomfort (healthy male subjects [7]; [20]): 4 (66.7)
Nausea (healthy male subjects [7]; [20]): 1 (16.7)
Rhinorrhea (healthy male subjects [7]; [20]): 2 (33.3)
Sneezing (healthy male subjects [7]; [20]): 1 (16.7)
Diarrhea, incidence (healthy male subjects [7]; [21]): 16.7%
Vomiting, incidence (healthy male subjects [7]; [21]): did not occur at all
Any event (treatment emerging adverse events) (healthy male subjects [7]; [22]): 5 (83.3)
Diarrhea (healthy male subjects [7]; [22]): 1 (16.7)
Headache (healthy male subjects [7]; [22]): 2 (33.3)
Nasal discomfort (healthy male subjects [7]; [22]): 4 (66.7)
Nausea (healthy male subjects [7]; [22]): 3 (50)
Rhinorrhea (healthy male subjects [7]; [22]): 1 (16.7)
Sneezing (healthy male subjects [7]; [22]): 1 (16.7)
Vomiting (healthy male subjects [7]; [22]): 2 (33.3)
Diarrhea, incidence (healthy male subjects [7]; [23]): 16.7%
Vomiting, incidence (healthy male subjects [7]; [23]): 33.3%
Cold sweat or hyperhidrosis, incidence (healthy male subjects [7]; Gln-1062 44 mg): 50%
Any event (treatment emerging adverse events) (healthy male subjects [7]; [24]): 5 (83.3)
Cold sweat or hyperhidrosis (healthy male subjects [7]; [24]): 3 (50)
Diarrhea (healthy male subjects [7]; [24]): 1 (16.7)
Nasal discomfort (healthy male subjects [7]; [24]): 3 (50)
Nausea (healthy male subjects [7]; [24]): 3 (50)
Rhinorrhea (healthy male subjects [7]; [24]): 3 (50)
Sneezing (healthy male subjects [7]; [24]): 3 (50)
Vomiting (healthy male subjects [7]; [24]): 2 (33.3)
Diarrhea, incidence (healthy male subjects [7]; [25]): 16.7%
Vomiting, incidence (healthy male subjects [7]; [25]): 33.3%
Nausea, incidence (healthy male subjects [7]; Gln-1062 at the highest dose levels (n = 3)): 50%
single dose levels safe and well tolerated (healthy male subjects [7]; intranasal single dose): up to 33 mg
peak of nausea (VAS nausea), time after administration (healthy male subjects [8]): 4 h
Tmax [9]: 15 to 45 min
half-life [9]: 1.1 to 2.8 h
EEG Alpha Fz-Cz (uV) (healthy male subjects [10]; [11]): −13.2% (−30.5% to 8.5%) P = .1914
EEG Alpha Pz-Oz (uV) (healthy male subjects [10]; [11]): −8.9% (−23.8% to 8.9%) P = .2782
EEG Alpha Fz-Cz (uV) (healthy male subjects [10]; [12]): −0.8% (−19.5% to 22.1%) P = .9310
EEG Alpha Pz-Oz (uV) (healthy male subjects [10]; [12]): −13.1% (−27.2% to 3.7%) P = .1086
EEG Alpha Fz-Cz (uV) (healthy male subjects [10]; [13]): 7.8% (−7.0% to 25.1%) P = .3088
EEG Alpha Pz-Oz (uV) (healthy male subjects [10]; [13]): 13.8% (−5.4% to 36.9%) P = .1633
EEG Alpha Fz-Cz (uV) (healthy male subjects [10]; [14]): 21.5% (4.8% to 40.8%) P = .0116
EEG Alpha Pz-Oz (uV) (healthy male subjects [10]; [14]): 19.7% (−0.2% to 43.6%) P = .0530
EEG Alpha Fz-Cz (uV) (healthy male subjects [10]; [15]): −10.1% (−24.2% to 6.6%) P = .2121
EEG Alpha Pz-Oz (uV) (healthy male subjects [10]; [15]): 2.1% (−16.3% to 24.5%) P = .8306

Source: publication PMC5644278 (Alzheimer's & Dementia : Translational Research & Clinical …, 2016)
